Calls of active or inactive are those of the source. No cut-off for these calls is given here.

Data on five compounds can be found in ChEMBL document CHEMBL1150837, “New sesquiterpene derivatives from the sponge Dysidea species with a selective inhibitor profile against human phospholipase A2 and other leukocyte functions” (J Nat Prod, 2001).

Series [1] concerns the target Acidic phospholipase A2 2 (Naja naja) (UniProt P15445). Nature of the series: Inhibition of Naja naja venom group 1 secretory phospholipase A2 at 10 uM by liquid scintillation counting. The method in brief:
(§1)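 Enzyme diluted in 100 mM Tris-HCl, 1 mM CaCl2, pH 7.5, preincubated 5 min at 37 °C with compound or vehicle. Substrate was autoclaved E. coli CECT 101 membranes labelled with [3H]oleic acid. Reaction ran 15 min, stopped with ice-cold BSA (0.07% w/v final), spun 1200g 10 min at 4 °C, supernatant counted. IC50 from ≥4 concentrations; mean ± SEM, n = 6.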

In series [2] the target is T1, Cytosolic phospholipase A2 (Mus musculus) (UniProt P47713).
T1 sequence (whole entry): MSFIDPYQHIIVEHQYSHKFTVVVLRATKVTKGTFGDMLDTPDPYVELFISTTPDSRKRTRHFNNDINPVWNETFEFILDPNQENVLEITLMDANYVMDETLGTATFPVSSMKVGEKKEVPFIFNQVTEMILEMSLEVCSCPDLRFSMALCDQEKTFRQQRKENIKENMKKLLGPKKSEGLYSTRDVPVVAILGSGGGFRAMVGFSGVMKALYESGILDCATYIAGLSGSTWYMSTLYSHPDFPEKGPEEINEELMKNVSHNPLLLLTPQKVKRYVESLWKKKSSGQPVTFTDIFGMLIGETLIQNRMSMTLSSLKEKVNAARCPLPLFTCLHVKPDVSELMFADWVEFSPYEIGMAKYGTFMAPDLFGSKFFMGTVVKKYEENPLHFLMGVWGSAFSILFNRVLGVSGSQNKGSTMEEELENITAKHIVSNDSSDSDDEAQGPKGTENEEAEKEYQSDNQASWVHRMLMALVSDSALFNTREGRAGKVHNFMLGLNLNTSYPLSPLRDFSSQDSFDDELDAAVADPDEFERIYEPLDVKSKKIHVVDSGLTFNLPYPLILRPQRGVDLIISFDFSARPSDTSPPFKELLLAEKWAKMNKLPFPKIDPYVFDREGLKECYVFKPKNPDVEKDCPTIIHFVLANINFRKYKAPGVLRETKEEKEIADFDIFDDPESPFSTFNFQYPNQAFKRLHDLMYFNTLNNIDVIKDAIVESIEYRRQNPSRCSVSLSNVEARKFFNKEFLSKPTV
Nature of the series: Inhibition of group 4 cytosolic phospholipase A2 in mouse RAW264.7 cells at 10 uM. The class given is cell-based. In short, it runs like this:
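Enzyme was the cytosolic fraction of RAW 264.7 macrophages. Substrate 1-palmitoyl-2-[14C]arachidonyl-sn-glycero-3-phosphocholine. Compound added in methanol (<1% final) just before the enzyme. Incubation 60 min at 37 °C, stopped with isopropanol-heptane-H2SO4. Released arachidonate extracted into hexane, cleaned on silica gel and counted. Mean ± SEM, n = 6.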

Series [3] has as its target Phospholipase A2, major isoenzyme (Sus scrofa) (UniProt P00592). Nature of the series: Inhibition of pig pancreatic group 1 secretory phospholipase A2 at 10 uM by liquid scintillation counting. The method in brief: (§2)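 Substrate was E. coli CECT 101 membranes labelled with [3H]oleic acid and autoclaved. Enzyme in 100 mM Tris-HCl/1 mM CaCl2, pH 7.5, was preincubated 5 min at 37 °C with compound or vehicle, then incubated 15 min with membranes. The reaction was stopped with ice-cold BSA (final 0.07%) and centrifuged, and supernatant radioactivity was counted. IC50 from ≥4 concentrations; n = 6.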

The target of series [4] is Phospholipase A2, major isoenzyme (Sus scrofa, UniProt P00592). Nature of the series: Inhibition of pig pancreatic group 1 secretory phospholipase A2 by liquid scintillation counting. In short, it runs like this: as §2
Phospholipase A2, major isoenzyme, sequence (P00592 whole entry): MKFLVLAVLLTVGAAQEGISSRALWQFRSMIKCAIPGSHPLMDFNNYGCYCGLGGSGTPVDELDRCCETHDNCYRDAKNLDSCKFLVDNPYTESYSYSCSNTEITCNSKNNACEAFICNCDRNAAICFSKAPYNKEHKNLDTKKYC
Series [5] deals with T2, Phospholipase A2, membrane associated (Homo sapiens) (UniProt P14555).
T2 sequence (whole entry): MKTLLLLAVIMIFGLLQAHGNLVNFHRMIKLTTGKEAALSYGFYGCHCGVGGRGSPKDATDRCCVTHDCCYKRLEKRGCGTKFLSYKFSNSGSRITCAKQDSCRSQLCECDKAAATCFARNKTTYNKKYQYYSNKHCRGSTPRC
Nature of the series: Inhibition of human synovial recombinant group 2 secretory phospholipase A2 at 10 uM by liquid scintillation counting. In short, it runs like this:
as §2

The target in series [6] is T3, Phospholipase A2, membrane associated (Homo sapiens, UniProt P14555).
T3 sequence (P14555 whole entry): T2 sequence (whole entry)
Nature of the series: Inhibition of human synovial recombinant group 2 secretory phospholipase A2 by liquid scintillation counting. The method in brief: as §2

Series [7] concerns the target T4, Phospholipase A2 (Apis mellifera) (UniProt P00630).
T4 sequence (whole entry): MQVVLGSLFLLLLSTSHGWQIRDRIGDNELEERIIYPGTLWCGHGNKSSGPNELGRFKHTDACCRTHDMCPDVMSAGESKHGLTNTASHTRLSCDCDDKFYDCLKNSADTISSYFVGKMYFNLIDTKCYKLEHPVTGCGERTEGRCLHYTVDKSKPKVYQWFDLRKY
Nature of the series: Inhibition of bee venom group 3 secretory phospholipase A2 at 10 uM by liquid scintillation counting. The method in brief: as §1

The next series has as its target T5, Phospholipase A2 (Apis mellifera, UniProt P00630).
T5 sequence (P00630 whole entry): T4 sequence (whole entry)
Nature of the series: Inhibition of bee venom group 3 secretory phospholipase A2 by liquid scintillation counting. The method in brief: as §1

The target in series [8] is T1, Cytosolic phospholipase A2 (Mus musculus). Nature of the series: Inhibition of group 4 cytosolic phospholipase A2 in mouse RAW264.7 cells. The class given is cell-based. The method in brief:
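Enzyme source was cytosolic fractions of RAW 264.7 cells. Substrate was 1-palmitoyl-2-[14C]arachidonyl-PC (2 × 10^6 cpm). Compounds were added in methanol (final <1%) just before the enzyme. After 60 min at 37 °C, the reaction was stopped with isopropanol/heptane/0.5 M H2SO4 and extracted into hexane with silica gel. Released arachidonate was counted.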

Series [9] is described as follows: Cytotoxicity against human neutrophils assessed as inhibition of cell viability at 10 uM after 16 to 40 hrs by MTT assay. Format: cell-based, Neutrophil. To be noted: read-out: INH. The method in brief:
(§3)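 Cytotoxicity measured on purified human neutrophils as mitochondrial-dependent reduction of MTT to formazan; compounds tested up to 10 µM, reported as % inhibition of viability. Mean ± SEM, n = 6.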
(Formazan colour is commonly taken as a measure of viable cells.)

In series [10] the test system is Neutrophil. Nature of the series: Inhibition of TPA-induced chemiluminescence response in human neutrophils at 10 uM after 7 mins. Format: functional. In short, it runs like this:
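Neutrophils (2.5 × 10^6/mL) mixed with luminol (40 µM) and stimulated with 1 µM TPA; chemiluminescence read at 7 min, the time of maximal production. % inhibition at 10 µM; mean ± SEM, n = 6.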

Series [11] deals with Neutrophil. Nature of the series: Inhibition of cytochalasin B and fMLP-stimulated human neutrophil degranulation assessed as inhibition of elastase release at 10 uM preincubated for 5 mins before cytochalasin B and fMLP challenge measured after 20 mins by microtiter plate assay. Format: functional. The method in brief:
(§4)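 Neutrophils (2.5 × 10^6/mL) preincubated 5 min with compound or vehicle, then stimulated 10 min at 37 °C with cytochalasin B (10 µM) + FMLP (10 nM). Supernatants incubated 20 min at 37 °C with Boc-L-alanine p-nitrophenyl ester (200 µM); p-nitrophenol read at 414 nm. IC50 from ≥4 concentrations, n = 6.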

Series [12] concerns Neutrophil. Nature of the series: Inhibition of cytochalasin B and fMLP-stimulated human neutrophil degranulation assessed as inhibition of elastase release preincubated for 5 mins before cytochalasin B and fMLP challenge measured after 20 mins by microtiter plate assay. Format: functional, cell-based. The method in brief: as §4
A short description of series [13]: Cytotoxicity against human neutrophils up to 10 uM after 16 to 40 hrs by MTT assay. The class given is cell-based. To be noted: neutrophil. In short, it runs like this:
as §3

Setting [14] is: Homo sapiens, Neutrophil, read-out: IC50.

Acidic phospholipase A2 2 (Naja naja), sequence (P15445 whole entry): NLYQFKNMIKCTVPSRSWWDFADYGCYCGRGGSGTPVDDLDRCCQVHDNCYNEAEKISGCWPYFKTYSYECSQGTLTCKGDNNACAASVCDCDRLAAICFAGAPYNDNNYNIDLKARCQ
Phospholipase A2, major isoenzyme (Sus scrofa), sequence (P00592 23-146 limits assumed): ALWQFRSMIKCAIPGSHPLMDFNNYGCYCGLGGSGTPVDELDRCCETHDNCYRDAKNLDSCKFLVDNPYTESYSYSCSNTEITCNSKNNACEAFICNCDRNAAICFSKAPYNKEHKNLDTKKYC

In general, inhibition refers to the drop in the measured response relative to a control, in per cent. As for `CC1=C(CC/C(C)=C/CCC2=CC[C@H](C3=CC(=O)O[C@H]3O)O[C@H]2O)C(C)(C)CCC1`, the inhibition in series [1] was 17%; in series [2] it was 44.6%.
Broadly, the IC50 is the midpoint of a concentration-inhibition curve. With `COC1=CC(=O)C(O)=C(C[C@@]2(C)CC[C@]3(C)C(C)=CCC[C@H]3[C@H]2C)C1=O` [BOLINAQUINONE], the inhibition in series [1] was 26%; in [3], 86.4%; in [5] it was 100%; in [7] it was 99.1%. Also, the IC50 in series [4] turned out to be 0.4 µM; in series [6], 0.2 µM; on Phospholipase A2, 0.1 µM; in the series on Neutrophil [12] (setting [14]), 5.2 µM. For the same compound, the inhibition result in series [8] was “inactive”. For the same compound, in series [9], the cytotoxicity at 10 µM stood at 14%. Also, the inhibition at 10 µM in the series on Neutrophil [10] stood at 40.1%; in the series with Neutrophil [11] it was 68.1%.
As for `COC(=O)[C@]1(O)C=C(OC)C(=O)[C@@H]1C[C@@]1(C)CC[C@]2(C)C(C)=CCC[C@H]2[C@H]1C` [DYSIDENONE A], the inhibition entry in series [8] is “inactive”. Besides, the Activity result in [13] is “Non-toxic”.
For `COC(=O)[C@@]1(O)C=C(OC)C(=O)[C@H]1C[C@@]1(C)CC[C@]2(C)C(C)=CCC[C@H]2[C@H]1C` [DYSIDENONE B] the same measures were “inactive” and “Non-toxic”.
Take `CC1=CCC[C@H]2[C@@H](C)[C@@](C)(CC3=C(O)C(=O)C=C(NCCS(=O)(=O)O)C3=O)CC[C@]12C` [DYSIDINE]: the inhibition in [1] is 0.7%; in series [3], 1.2%; in series [5], 73.8%; in series [7] it was 33.4%. The results for the IC50 (in [6]; in the series with Neutrophil [12] (setting [14]); with Neutrophil [12] (neutrophil)) were 2 µM, 1.3 µM and “Dose-dependent effect”, respectively. For the same compound, the inhibition result in series [8] is “inactive”. Also, in series [13], the Activity entry is “Non-toxic”. Further, the cytotoxicity at 10 µM in series [9] worked out at 0.3%. Moreover, the inhibition at 10 µM with Neutrophil [10] turned out to be 44.4%; in the series on Neutrophil [11], 90.7%.
